The record followed here is ChEMBL document CHEMBL1154931, “Exploration of a new series of PAR1 antagonists” (Bioorg Med Chem Lett, 2010).

Active and inactive are the calls of the source. The rule behind the calls is not given here.

The target of test [1] is T1, Proteinase-activated receptor 1 (Homo sapiens, UniProt P25116).
T1 sequence (P25116 whole entry): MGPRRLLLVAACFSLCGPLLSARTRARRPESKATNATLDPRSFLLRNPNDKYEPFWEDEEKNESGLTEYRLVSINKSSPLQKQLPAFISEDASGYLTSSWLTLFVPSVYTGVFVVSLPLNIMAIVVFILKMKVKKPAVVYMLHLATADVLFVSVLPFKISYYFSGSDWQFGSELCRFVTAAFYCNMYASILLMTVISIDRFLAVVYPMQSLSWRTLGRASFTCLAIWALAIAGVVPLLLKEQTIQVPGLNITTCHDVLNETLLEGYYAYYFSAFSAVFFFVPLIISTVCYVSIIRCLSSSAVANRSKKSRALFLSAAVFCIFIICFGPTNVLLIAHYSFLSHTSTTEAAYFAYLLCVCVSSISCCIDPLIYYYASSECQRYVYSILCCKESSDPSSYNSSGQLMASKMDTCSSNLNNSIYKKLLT
Description: (§1) Antagonist activity at PAR1 expressed in CHO cells assessed as inhibition of SFLLR-NH2-induced calcium release by FLIPR assay. Format: functional, cell-based. The settings on record: read-out: pA2 (converted). In a few lines: (§2)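 Concentration-response study in the same calcium-release screen, with release induced by 1 µM SFLLR-NH₂. Used to separate partial from fully competitive antagonists; pA₂ was derived for full antagonists only.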

Test [2] can be described thus: Antiaggregatory activity in human platelets assessed as inhibition of SFLLR-induced aggregation. Format: functional, Platelet.
Test [3] addresses T2, Proteinase-activated receptor 1 (Homo sapiens) (UniProt P25116).
T2 sequence (whole entry): T1 sequence (P25116 whole entry)
In words: Antagonist activity at PAR1 expressed in CHO cells assessed as inhibition of SFLLR-NH2-induced calcium release at 10 uM by FLIPR assay. Format: functional, cell-based. The essentials:
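Calcium release triggered by 1 µM SFLLR-NH₂; test compound at 10 µM, read as % inhibition of the agonist response. Values are mean SEM of at least two independent determinations, each run in triplicate.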

Test [4] relates to Rattus norvegicus. In words: Antithrombotic activity in rat assessed as increase in occlusion time of arteriovenous shunt at 1.25 mg/kg, iv. Format: functional. In a few lines: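 Arteriovenous extracorporeal shunt in anesthetized rats, compound dosed at 1.25 mg/kg. Read-out is % increase of occlusion time.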
For test [5], the target named is T2, Proteinase-activated receptor 1 (Homo sapiens). The description is as §1. Format: functional, cell-based. The essentials:
as §2

For `N#Cc1ccccc1/C=C/c1c(N2CCN(Cc3ccsc3)CC2)c(=O)c1=O`, in test [1], the Kb was 389 nM. Further, the pKb (as a rule, −log10 of the Kb, conventionally taken in molar units) in test [2] is 4. The inhibition – broadly, the share of the control response that was lost under treatment – in test [3] amounted to 97%.

As to `O=C(c1cc2ccccc2[nH]1)N1CCN(Cc2ccccc2)CC1`, in test [3], the inhibition amounted to 2%.

`N#Cc1ccccc1/C=C/C(=O)c1ccc(N2CC=CC2)cn1`: the inhibition in test [3] came to 52%.

As for `O=C(C1=Cc2ccccc2OC1)N1CCN(Cc2ccc(F)cc2)CC1`, the inhibition in test [3] came to 16%.

`N#Cc1ccccc1/C=C/c1c(N2CCN(CC3CCCCC3)CC2)c(=O)c1=O`: in test [1], the Kb is 427 nM. Further, the pKb in test [2] is recorded as 4. Besides, the inhibition in test [3] was determined as 84%.

`O=c1c(/C=C/c2ccccc2Cl)c(N2CCN(Cc3ccc(F)cc3)CC2)c1=O`: the inhibition in test [3] was 23%.

Turning to `N#Cc1ccccc1/C=C/C(=O)N1CCC(N(Cc2ccc(F)cc2)Cc2ccccn2)C(F)C1` (stereo not drawn), the inhibition in test [3] came out at 33%.

As to `O=C(/C=C\c1ccccc1Cl)N1CCC(Nc2ccc(F)cc2)C(F)C1` (stereo not drawn), the Kb in test [1] was 389 nM. In test [2], the pKb is reported as 4. Moreover, the inhibition in test [3] is 85%.

Regarding `O=c1c(/C=C/c2ccccc2Cl)c(N2CCN(Cc3ccsc3)CC2)c1=O`, the inhibition in test [3] was found to be 27%.

As for `O=C(/C=C/c1ccccc1Cl)N1CCN(Cc2ccc(F)cc2)CC1`, the Kb in test [1] was 380 nM. Besides, the Activity in test [4] was found to be 28%. Moreover, in test [2], the pKb came to 5.52. In addition, the inhibition in test [3] amounted to 93%.

With `O=C(/C=C\c1ccccc1Cl)N1CCC(N(Cc2ccc(F)cc2)Cc2ccccn2)C(F)C1` (stereo not drawn), in test [3], the inhibition stood at 23%.

Turning to `N#Cc1ccccc1/C=C/C(=O)c1ccc(NC2CCCCC2)nc1`, the inhibition in test [3] stood at 53%.

For `O=c1c(/C=C/c2ccccc2Cl)c(N2CCN(CC3CCCCC3)CC2)c1=O`, the inhibition in test [3] was found to be 41%.

Turning to `N#Cc1ccccc1/C=C/C(=O)c1ccc(NC2CCCC2)nc1`, the Kb in test [1] is 933 nM. Moreover, in test [4], the Activity turned out to be 28%. Moreover, the pKb in test [2] stood at 5.05. The inhibition in test [3] amounted to 84%.

For the molecule `O=C(/C=C/c1c(F)cccc1F)c1ccc(N2CC=CC2)cn1`, the inhibition in test [3] is 60%.

On to `O=C(c1cc2ccccc2o1)N1CCN(Cc2ccccc2)CC1`, for which, in test [3], the inhibition came out at 1%.

On to `O=C(/C=C/c1c(F)cccc1F)N1CCC(NCc2ccc(F)cc2)CC1`, for which the inhibition in test [3] amounted to 0%.

`N#Cc1ccccc1/C=C\C(=O)N1CCC(NCc2ccc(F)cc2)C(F)C1` (stereo not drawn): the inhibition in test [3] amounted to 40%.

`O=C(/C=C/c1ccccc1Cl)c1ccc(NC2CCCCC2)nc1`: the pA2 entry in test [5] was “Active”. For the same molecule, the inhibition in test [3] came to 97%.

Regarding `O=C(/C=C/c1ccccc1Cl)c1ccc(N2CC=CC2)cn1`, in test [3], the inhibition was determined as 13%.

As to `Cn1c(C(=O)N2CCN(Cc3ccccc3)CC2)cc2ccccc21`, the inhibition in test [3] turned out to be 11%.

With `O=C(/C=C\c1c(F)cccc1F)N1CCC(NCc2ccc(F)cc2)C(F)C1` (stereo not drawn), the inhibition in test [3] came to 25%.

As for `O=C(/C=C/c1c(F)cccc1F)c1ccc(N2CCCC2)nc1`, in test [3], the inhibition was found to be 20%.

For the molecule `O=C(c1cc2c(F)cccc2s1)N1CCN(Cc2ccccc2)CC1`, the inhibition in test [3] was determined as 4%.

`O=c1c(/C=C/c2ccccc2Cl)c(N2CCN(Cc3ccccc3)CC2)c1=O`: the pA2 entry in test [5] is “Active”. Further, the inhibition in test [3] stood at 85%.

Consider `Cc1cccc(-c2ccc(C(=O)/C=C/c3ccccc3Cl)cn2)c1C`, for which the inhibition in test [3] was 32%.

Consider `Cc1cccc(-c2ccc(C(=O)/C=C/c3c(F)cccc3F)cn2)c1C`, for which, in test [3], the inhibition stood at 74%.

As for `N#Cc1ccccc1/C=C\C(=O)N1CCC(N(Cc2ccc(F)cc2)Cc2ccccn2)C(F)C1` (stereo not drawn), in test [1], the Kb was 589 nM. The Activity in test [4] is given as 53%. In addition, the pKb in test [2] stood at 5.68. Also, the inhibition in test [3] is 68%.

`O=C(/C=C/c1ccccc1Cl)c1ccc(NC2CCCC2)nc1`: the inhibition in test [3] was 11%.

As for `O=C(/C=C/c1c(F)cccc1F)c1ccc(NC2CCCCC2)nc1`, in test [3], the inhibition was found to be 41%.

As to `Cc1cccc(-c2ccc(C(=O)/C=C/c3c(F)cccc3F)nc2)c1C`, the inhibition in test [3] is 40%.
